Reference: ChEMBL document CHEMBL4765247, “Novel mouse GABA uptake inhibitors with enhanced inhibitory activity toward mGAT3/4 and their effect on pain threshold in mice” (Eur J Med Chem, 2020)
Activity calls are given as the source filed them.

How the values were obtained:
[1] = test system: Mus musculus; assay: Antiallodynic activity in STZ-induced diabetic neuropathy pain Albino Swiss mouse model assessed as reduced tactile allodynia at 30 mg/kg, ip administered after 3 weeks of STZ stimulation and measured after 1 hr by von Frey test; type: functional, organism-based
Method in brief: (§1)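 STZ given i.p. to induce type I diabetes in mice. About 3 weeks (21 days) later, test doses of 5, 10 and 30 mg/kg were given i.p. Von Frey tactile allodynia was read 1 h after dosing as the mean force needed to elicit paw withdrawal (n=10). Results are mean ± SEM, analysed by one-way ANOVA with Tukey's test against pre-drug force and normoglycemic controls.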

[2] = test system: Mus musculus; assay: Antihyperalgesic activity in STZ-induced diabetic neuropathy pain Albino Swiss mouse model assessed as reduced heat nociceptive threshold at 10 mg/kg, ip administered after 3 weeks of STZ stimulation and measured after 1 hr by hot plate method; type: functional, organism-based
Method in brief: (§2)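 Heat hyperalgesia in STZ-diabetic neuropathic mice (3 weeks after i.p. STZ) was measured on a hot plate 1 h after i.p. dosing. The readout was latency to pain reaction, comparing pre-drug and post-drug values (n=9-10). Results are mean ± SEM, analysed by one-way ANOVA with Tukey's post hoc test against normoglycemic controls.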

[3] = test system: Mus musculus; assay: Antiallodynic activity in STZ-induced diabetic neuropathy pain Albino Swiss mouse model assessed as reduced tactile allodynia at 10 mg/kg, ip administered after 3 weeks of STZ stimulation and measured after 1 hr by von Frey test; type: functional, organism-based; method in brief: as §1
[4] = Lipophilicity, logP of the compound by UPLC-MS method; type: physicochemical; conditions: octanol/water; read-out: logP
Method in brief: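 LogP measured by UPLC on a BEH C18 column (2.1 × 100 mm, 1.7 µm, with C18 pre-column) coupled to an ESI tandem quadrupole MS. The method was calibrated with reference compounds of established logP values.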

[5] = test system: Mus musculus; assay: Antihyperalgesic activity in oxaliplatin-induced […] late neuropathy pain Albino Swiss mouse model assessed as reduction in cold allodynia at 30 mg/kg, ip administered after 7 days of oxaliplatin stimulation by cold plate method; type: functional, organism-based
Method in brief: (§3)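 For cold allodynia, oxaliplatin-treated mice were placed on a cold plate in the acute and late phases of neuropathy after i.p. dosing. The readout was mean latency to pain reaction (n=7-10). Results are mean ± SEM, analysed by one-way ANOVA with Tukey's post hoc test against non-neuropathic controls.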

[6] = test system: Mus musculus; assay: Antihyperalgesic activity in oxaliplatin-induced […] acute neuropathy pain Albino Swiss mouse model assessed as reduction in cold allodynia at 30 mg/kg, ip administered after 3 hrs of oxaliplatin stimulation by cold plate method; type: functional, organism-based; method in brief: as §3
[7] = test system: Mus musculus; assay: Antiallodynic activity in oxaliplatin-induced […] neuropathy pain Albino Swiss mouse model assessed as reduced acute-phase tactile allodynia at 30 mg/kg, ip administered after 3 hrs of oxaliplatin stimulation and measured after 1 hr by von Frey test; type: functional, organism-based
Method in brief: (§4)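 Oxaliplatin-induced peripheral neuropathy in mice was tested in the acute and late phases. Compounds were given i.p. and tactile allodynia was read 1 h later by von Frey as the mean force to elicit paw withdrawal (n=7-10). Results are mean ± SEM, analysed by one-way ANOVA with Tukey's test against pre-drug force and non-neuropathic controls.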

[8] = test system: Mus musculus; assay: Antihyperalgesic activity in STZ-induced diabetic neuropathy pain Albino Swiss mouse model assessed as reduced heat nociceptive threshold at 30 mg/kg, ip administered after 3 weeks of STZ stimulation and measured after 1 hr by hot plate method; type: functional, organism-based; method in brief: as §2
[9] = test system: Mus musculus; assay: Antiallodynic activity in STZ-induced diabetic neuropathy pain Albino Swiss mouse model assessed as reduced tactile allodynia at 5 mg/kg, ip administered after 3 weeks of STZ stimulation and measured after 1 hr by von Frey test; type: functional, organism-based; method in brief: as §1
[10] = molecular target: Sodium- and chloride-dependent GABA transporter 1 (Mus musculus) (UniProt P31648); assay: Displacement of [3H]NO711 from mouse GAT1 expressed in HEK293 cells at 100 uM measured after 40 mins of incubation by LC-ESI-MS-MS method; type: cell-based; conditions: in the assay text read “NO711” for “[3H]NO711”
Method in brief: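 Competitive MS Binding Assay for mGAT1 using NO-711 as a nonlabeled marker, quantified by LC–ESI–MS–MS. Compounds were screened at 100 µM. […] Otherwise, the percentage of remaining binding at 100 µM is given.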

[11] = molecular target: T1, Sodium- and chloride-dependent GABA transporter 1 (Mus musculus, UniProt P31648); assay: Inhibition of mouse GAT1 expressed in HEK293 cell line assessed as inhibition of [3H]GABA uptake measured after 35 mins by liquid scintillation method; type: cell-based
Method in brief: (§5)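 Otherwise, the remaining uptake at 100 µM is reported as a percentage. Values without SEM come from a single triplicate experiment.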

[12] = molecular target: T2, GABA transporter 4 (Mus musculus, UniProt P31650); assay: Inhibition of mouse GAT4 expressed in HEK293 cell line assessed as inhibition of [3H]GABA uptake measured after 35 mins by liquid scintillation method; type: cell-based; method in brief: as §5
T2 sequence (P31650 whole entry): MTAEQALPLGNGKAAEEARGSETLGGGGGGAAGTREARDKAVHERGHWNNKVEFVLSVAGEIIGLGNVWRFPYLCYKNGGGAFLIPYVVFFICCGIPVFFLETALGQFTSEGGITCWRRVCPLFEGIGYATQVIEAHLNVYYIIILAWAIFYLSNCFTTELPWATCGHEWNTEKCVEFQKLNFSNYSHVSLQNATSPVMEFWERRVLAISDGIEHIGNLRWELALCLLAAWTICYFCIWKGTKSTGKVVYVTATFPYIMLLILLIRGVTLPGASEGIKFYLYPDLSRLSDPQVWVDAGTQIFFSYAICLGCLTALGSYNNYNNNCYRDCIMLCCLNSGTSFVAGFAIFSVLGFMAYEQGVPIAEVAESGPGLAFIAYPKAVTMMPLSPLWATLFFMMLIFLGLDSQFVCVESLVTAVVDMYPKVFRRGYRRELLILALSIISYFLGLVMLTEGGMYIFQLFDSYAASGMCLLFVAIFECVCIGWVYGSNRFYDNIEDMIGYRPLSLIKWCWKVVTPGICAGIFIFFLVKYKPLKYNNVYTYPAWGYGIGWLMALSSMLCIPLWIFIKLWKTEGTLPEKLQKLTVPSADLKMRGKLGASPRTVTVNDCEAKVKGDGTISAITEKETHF

[13] = test system: Mus musculus; assay: Antiallodynic activity in oxaliplatin-induced […] neuropathy pain Albino Swiss mouse model assessed as reduced late-phase tactile allodynia at 30 mg/kg, ip administered after 7 days of oxaliplatin stimulation by van Frey test; type: functional, organism-based; method in brief: as §4
[14] = test system: BGT1 (Mus musculus, Slc6a12); assay: Inhibition of mouse GAT2 expressed in HEK293 cell line assessed as residual [3H]GABA uptake at 100 uM measured after 35 mins by liquid scintillation method
[15] = molecular target: Sodium- and chloride-dependent GABA transporter 1 (Mus musculus) (UniProt P31648); assay: Inhibition of mouse GAT1 expressed in HEK293 cell line assessed as inhibition of [3H]GABA uptake at 100 uM measured after 35 mins by liquid scintillation method; values are per cent of control
[16] = molecular target: T1, Sodium- and chloride-dependent GABA transporter 1; assay: Displacement of unlabelled NO711 from mouse GAT1 expressed in HEK293 cells measured after 40 mins of incubation by LC-ESI-MS-MS method
[17] = test system: Mus musculus; assay: Antihyperalgesic activity in oxaliplatin-induced […] late neuropathy pain Albino Swiss mouse model assessed as reduction in cold allodynia at 10 mg/kg, ip administered after 7 days of oxaliplatin stimulation by cold plate method; type: functional, organism-based; method in brief: as §3
[18] = test system: Mus musculus; assay: Antihyperalgesic activity in oxaliplatin-induced […] acute neuropathy pain Albino Swiss mouse model assessed as reduction in cold allodynia at 10 mg/kg, ip administered after 3 hrs of oxaliplatin stimulation by cold plate method; type: functional, organism-based; method in brief: as §3
[19] = test system: Mus musculus; assay: Antiallodynic activity in oxaliplatin-induced peripheral neuropathy pain Albino Swiss mouse model assessed as reduced acute-phase tactile allodynia at 10 mg/kg, ip administered after 3 hrs of oxaliplatin stimulation and measured after 1 hr by von Frey test
[20] = test system: Mus musculus; assay: Antiallodynic activity in oxaliplatin-induced peripheral neuropathy pain Albino Swiss mouse model assessed as reduced late-phase tactile allodynia at 30 mg/kg, ip administered after […] of oxaliplatin stimulation and measured after 1 hr by van Frey test
[21] = molecular target: Betaine/GABA transporter BGT1 (Mus musculus, Slc6a12); assay: Inhibition of mouse GAT2 expressed in HEK293 cell line assessed as inhibition of [3H]GABA uptake measured after 35 mins by liquid scintillation method
[22] = molecular target: GABA transporter 3 (Mus musculus, Slc6a13); assay: Inhibition of mouse GAT3 expressed in HEK293 cell line assessed as inhibition of [3H]GABA uptake measured after 35 mins by liquid scintillation method
[23] = molecular target: T1, Sodium- and chloride-dependent GABA transporter 1; assay: Inhibition of mouse GTA 1 receptor
[24] = molecular target: T3, GABA transporter 3 (Mus musculus, UniProt P31649); assay: Inhibition of mouse GTA 3 receptor
T3 sequence (P31649 whole entry): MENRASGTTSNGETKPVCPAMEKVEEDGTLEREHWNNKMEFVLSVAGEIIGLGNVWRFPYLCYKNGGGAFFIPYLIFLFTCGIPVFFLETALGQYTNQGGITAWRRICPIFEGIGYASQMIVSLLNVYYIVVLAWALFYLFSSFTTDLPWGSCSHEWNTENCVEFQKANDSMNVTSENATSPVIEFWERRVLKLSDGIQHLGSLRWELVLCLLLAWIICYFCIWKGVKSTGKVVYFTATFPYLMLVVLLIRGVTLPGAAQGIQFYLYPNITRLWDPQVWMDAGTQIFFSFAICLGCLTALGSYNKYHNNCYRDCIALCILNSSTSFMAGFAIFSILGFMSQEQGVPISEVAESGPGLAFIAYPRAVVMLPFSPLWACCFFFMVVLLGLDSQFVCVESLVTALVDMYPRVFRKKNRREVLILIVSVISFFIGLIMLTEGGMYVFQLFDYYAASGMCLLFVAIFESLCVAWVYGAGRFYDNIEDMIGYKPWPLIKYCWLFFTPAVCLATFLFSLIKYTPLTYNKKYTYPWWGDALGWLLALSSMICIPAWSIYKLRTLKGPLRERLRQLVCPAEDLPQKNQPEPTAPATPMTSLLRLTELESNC

[25] = molecular target: T2, GABA transporter 4; assay: Inhibition of mouse GTA4 receptor

Cc1ccsc1C(=CCCN(C)C(CO)C(=O)NCc1ccc(Cl)cc1)c1sccc1C (configuration not stated)
Activity [1]: Active | Activity [2]: inactive | Activity [3]: inactive | logP [4]: 6.47 | Activity [5]: inactive | Activity [6]: inactive | Activity [7]: Active | Activity [8]: inactive | Activity [9]: inactive | residual activity [10]: 66% | IC50 [11]: 20.4 µM | IC50 [12]: 9.55 µM | Activity [13]: Active

Cc1ccsc1C(=CCCN(C)C(CO)C(=O)NCc1ccccc1Cl)c1sccc1C (configuration not stated)
residual activity [14]: 65% | residual activity [10]: 96% | IC50 [12]: 77.6 µM | residual activity [15]: 61%

Cc1ccc(CNC(=O)C(CO)N(C)CCC=C(c2sccc2C)c2sccc2C)cc1 (configuration not stated)
Ki [16]: 38.9 µM | IC50 [11]: 20 µM | IC50 [12]: 9.55 µM

Cc1ccsc1C(=CCCN(C)C(CCO)C(=O)N1CCOCC1)c1sccc1C (configuration not stated)
logP [4]: 4.75 | residual activity [14]: 76% | residual activity [10]: 84% | IC50 [12]: 33.1 µM | residual activity [15]: 57%

Cc1ccsc1C(=CCCN(C)C(CO)C(=O)NCc1ccc(F)cc1)c1sccc1C (configuration not stated)
Ki [16]: 51.3 µM | logP [4]: 6.45 | IC50 [11]: 15.1 µM | IC50 [12]: 17 µM

Cc1ccsc1C(=CCCN(C)C(CCO)C(=O)NCc1ccccc1Cl)c1sccc1C (configuration not stated)
Activity [1]: Active | Activity [2]: inactive | Activity [3]: Active | logP [4]: 6.23 | Activity [17]: inactive | Activity [5]: inactive | Activity [6]: inactive | Activity [18]: inactive | Activity [7]: Active | Activity [8]: inactive | Activity [9]: inactive | Activity [19]: Active | residual activity [10]: 77% | Activity [20]: Active | IC50 [11]: 13.8 µM | IC50 [12]: 5.75 µM | Activity [13]: Active

COc1ccc(C(OCCN2CCC[C@H](C(=O)O)C2)(c2ccc(OC)cc2)c2ccc(OC)cc2C)cc1
pIC50 [21]: 4.12 | pIC50 [22]: 4.85

Cc1ccsc1C(=CCCN(C)[C@@H](CCO)C(=O)NCc1ccccc1Cl)c1sccc1C
Ki [16]: 38 µM

O=C1Nc2ccc(-c3cccs3)cc2C1=O
IC50 [23]: > 1000 µM | IC50 [24]: 182 µM | IC50 [25]: 6.31 µM
